Laboratory results taken from ChEMBL document CHEMBL1145460, “Novel vanilloid receptor-1 antagonists: 3. The identification of a second-generation clinical candidate with improved physicochemical and pharmacokinetic properties” (J Med Chem, 2007).
Values after ≈ are worked out from the molar mass of the structure shown. Blank lines part the entries; values can stand above or below the compound they belong to. Active and inactive are the calls of the source. No cut-off for these calls is given here.

Columns and labels:
[1] = biological target: T1, Transient receptor potential cation channel subfamily V member 1 (Rattus norvegicus, UniProt O35433); test: Inhibition of rat TRPV1 expressed in CHO cells assessed as capsaicin-induced Ca2+ influx; assay type: cell-based
[2] = biological target: T1, Transient receptor potential cation channel subfamily V member 1; test: Inhibition of rat TRPV1 expressed in CHO cells assessed as acid-induced Ca2+ influx; assay type: cell-based
[3] = Solubility in 0.01N HCl; assay type: physicochemical
Procedure, shortened: (§1)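 Thermodynamic solubility determined in a high-throughput automated format; media 0.01 N HCl, PBS and simulated intestinal fluid.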

[4] = Clearance in Sprague-Dawley rat at 1 mg/kg, iv up to 6 hrs; assay type: ADME, organism-based; parameters: dose 1 mg/kg, route intravenous; details: in vivo
Rattus norvegicus [5] = test: Inhibition of capsaicin-induced flinching in rat at 10 mg/kg, po up to 8 hrs; assay type: functional, organism-based; parameters: dose 10 mg/kg
Procedure, shortened: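 Rats given 10 mg/kg orally; capsaicin-induced flinching challenged at intervals up to 8 h after dosing.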

Rattus norvegicus [6] = organism: Rattus norvegicus; test: Reduction of thermal hyperalgesia in rat model of CFA-induced inflammation in assessed as minimum effective dose; assay type: functional; details: read-out: MED
Procedure, shortened: (§2)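 Complete Freund's adjuvant injected to induce inflammatory thermal hyperalgesia in rats; oral dose-response, minimum effective dose determined, with corresponding plasma level measured.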

Rattus norvegicus [7] = organism: Rattus norvegicus; test: Plasma concentration in rat model of CFA-induced inflammation; assay type: ADME, organism-based; details: in vivo; procedure, shortened: as §2
[8] = Clearance in Sprague-Dawley rat at 1 mg/kg, iv after 72 hrs; assay type: ADME, organism-based; parameters: dose 1 mg/kg, route intravenous; details: in vivo
[9] = Volume of distribution at steady state in Sprague-Dawley rat at 1 mg/kg, iv after 72 hrs; assay type: ADME, organism-based; parameters: dose 1 mg/kg, route intravenous; details: in vivo, read-out: Vss
[10] = Half life in Sprague-Dawley rat at 1 mg/kg, iv after 72 hrs; assay type: ADME, organism-based; parameters: dose 1 mg/kg, route intravenous; details: in vivo
[11] = AUC (0 to infinity) in Sprague-Dawley rat at 1 mg/kg, iv up to 6 hrs; assay type: ADME, organism-based; parameters: time infinity, dose 1 mg/kg, route intravenous; details: plasma
[12] = Volume of distribution in Sprague-Dawley rat at 1 mg/kg, iv up to 6 hrs; assay type: ADME, organism-based; parameters: dose 1 mg/kg, route intravenous; details: in vivo, read-out: Vss
[13] = Half life in Sprague-Dawley rat at 1 mg/kg, iv; assay type: ADME, organism-based; parameters: dose 1 mg/kg, route intravenous; details: in vivo
[14] = AUC (0-inf) in Sprague-Dawley rat at 5 mg/kg, po up to 8 hrs; assay type: ADME, organism-based; parameters: time infinity, dose 5 mg/kg, route oral; details: plasma
Procedure, shortened: (§3)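 Fasted male Sprague-Dawley rats given 5 mg/kg orally as a suspension in 5% Tween 80/Oraplus; plasma sampled up to 8 h.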

[15] = Oral bioavailability in Sprague-Dawley rat at 5 mg/kg; assay type: ADME, organism-based; details: in vivo; procedure, shortened: as §3
[16] = Solubility in PBS; assay type: physicochemical; procedure, shortened: as §1
[17] = Solubility in SIF; assay type: physicochemical; procedure, shortened: as §1
[18] = Clearance in dog at 1 mg/kg, iv; assay type: ADME, organism-based, Canis lupus familiaris; parameters: dose 1 mg/kg, route intravenous; details: in vivo
Procedure, shortened: (§4)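 Fed male animals given 1 mg/kg intravenously in 80% PEG-400/H₂O.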

[19] = Volume of distribution at steady state in dog at 1 mg/kg, iv; assay type: ADME, organism-based, Canis lupus familiaris; parameters: dose 1 mg/kg, route intravenous; details: in vivo, read-out: Vss; procedure, shortened: as §4
[20] = Half life in dog at 1 mg/kg, iv; assay type: ADME, organism-based, Canis lupus familiaris; parameters: dose 1 mg/kg, route intravenous; details: in vivo; procedure, shortened: as §4
[21] = Oral bioavailability in dog at 3 mg/kg; assay type: ADME, organism-based, Canis lupus familiaris; details: in vivo
Procedure, shortened: (§5)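 Fasted male animals dosed orally at 3 mg/kg, vehicle 10% Pluronic F108 in either Oraplus or H₂O.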

[22] = Clearance in monkey at 1 mg/kg, iv; assay type: ADME, organism-based, Macaca mulatta; parameters: dose 1 mg/kg, route intravenous; details: rhesus monkey, in vivo; procedure, shortened: as §4
[23] = Volume of distribution at steady state in monkey at 1 mg/kg, iv; assay type: ADME, organism-based, Macaca mulatta; parameters: dose 1 mg/kg, route intravenous; details: rhesus monkey, in vivo, read-out: Vss; procedure, shortened: as §4
[24] = Half life in monkey at 1 mg/kg, iv; assay type: ADME, organism-based, Macaca mulatta; parameters: dose 1 mg/kg, route intravenous; details: rhesus monkey, in vivo; procedure, shortened: as §4
[25] = Oral bioavailability in monkey at 3 mg/kg; assay type: ADME, organism-based, Macaca mulatta; details: rhesus monkey, in vivo; procedure, shortened: as §5
Rattus norvegicus [26] = test: Suppression of capsaicin-evoked paw flinching in orally dosed rat; assay type: functional; details: po
Rattus norvegicus [27] = organism: Rattus norvegicus; test: Plasma concentration in rat with capsaicin-evoked paw flinching; assay type: ADME, organism-based; details: in vivo
[28] = AUC (0 to infinity) in Sprague-Dawley rat at 3 mg/kg, po up to 8 hrs; assay type: ADME, organism-based; parameters: time infinity, dose 3 mg/kg, route oral; details: plasma
Procedure, shortened: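 Fasted male Sprague-Dawley rats were given a single oral dose of 3 mg/kg as a suspension in 5% Tween 80/Oraplus. Plasma was sampled for up to 8 h, and AUC0-∞ was reported in ng·h/mL.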

T1 sequence (O35433 whole entry): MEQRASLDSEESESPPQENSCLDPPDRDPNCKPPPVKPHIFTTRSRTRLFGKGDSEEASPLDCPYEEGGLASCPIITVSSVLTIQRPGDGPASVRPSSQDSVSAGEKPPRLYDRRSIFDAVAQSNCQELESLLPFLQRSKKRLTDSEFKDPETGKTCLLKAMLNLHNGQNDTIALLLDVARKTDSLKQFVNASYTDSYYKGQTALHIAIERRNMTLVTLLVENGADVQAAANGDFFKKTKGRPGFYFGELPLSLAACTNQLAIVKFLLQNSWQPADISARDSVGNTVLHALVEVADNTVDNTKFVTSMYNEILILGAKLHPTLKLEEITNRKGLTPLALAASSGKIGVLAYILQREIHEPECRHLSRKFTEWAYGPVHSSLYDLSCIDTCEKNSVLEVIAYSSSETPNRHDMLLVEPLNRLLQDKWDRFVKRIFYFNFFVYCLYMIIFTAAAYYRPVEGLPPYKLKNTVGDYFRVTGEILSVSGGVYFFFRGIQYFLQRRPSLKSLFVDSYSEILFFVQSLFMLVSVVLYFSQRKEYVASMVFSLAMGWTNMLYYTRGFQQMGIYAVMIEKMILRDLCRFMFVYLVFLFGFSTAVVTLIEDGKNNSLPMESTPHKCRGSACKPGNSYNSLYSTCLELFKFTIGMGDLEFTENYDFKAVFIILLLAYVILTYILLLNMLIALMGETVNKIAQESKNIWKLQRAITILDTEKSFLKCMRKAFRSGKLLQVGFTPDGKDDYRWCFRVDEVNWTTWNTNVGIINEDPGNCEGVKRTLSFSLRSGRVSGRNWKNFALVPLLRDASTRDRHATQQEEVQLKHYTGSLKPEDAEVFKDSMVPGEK

Compound: CC(=O)Nc1nc2c(Oc3cc(N4CCNCC4)ncn3)cccc2s1
IC50 [1]: > 4 µM | IC50 [2]: > 4 µM | solubility [3]: 173 µg/mL (≈ 467 µM)

Compound: COc1ccc(C(C)N2CCN(c3cc(Oc4cccc5sc(NC(C)=O)nc45)ncn3)CC2)cc1 (centres undefined)
solubility [3]: ≥ 200 µg/mL

Compound: CC(=O)Nc1nc2c(Oc3cc(N4CCC(C(F)(F)F)CC4)ncn3)cccc2s1
IC50 [1]: 0.33 µM | IC50 [2]: 0.019 µM | solubility [3]: 9 µg/mL (≈ 20.6 µM)

Compound: CC(=O)Nc1nc2c(Oc3cc(N4CCN(C(C)(C)c5ccccc5)CC4)ncn3)cccc2s1
solubility [3]: ≥ 200 µg/mL

Compound: CC(=O)Nc1nc2c(Oc3cc(N4CCN(CC(C)(C)C)CC4)ncn3)cccc2s1
IC50 [1]: 0.003 µM | IC50 [2]: 0.005 µM | solubility [3]: ≥ 200 µg/mL | clearance [4]: 25 mL/min/kg

Compound: CC(=O)Nc1nc2c(Oc3cc(C4CCC(C(F)(F)F)CC4)ncn3)cccc2s1 (centres undefined)
IC50 [1]: 0.35 µM | IC50 [2]: 0.01 µM | solubility [3]: 5 µg/mL (≈ 11.5 µM)

Compound: CC(=O)Nc1nc2c(Oc3cc(N4CCN(C(C)(C)C)CC4)ncn3)cccc2s1
IC50 [1]: 1.5 µM | IC50 [2]: > 4 µM | solubility [3]: ≥ 200 µg/mL

Compound: CC(=O)Nc1nc2c(Oc3cc(C4=CCC(C(F)(F)F)CC4)ncn3)cccc2s1 (centres undefined)
IC50 [1]: 0.027 µM | IC50 [2]: 0.0024 µM | solubility [3]: 13 µg/mL (≈ 29.9 µM)

Compound: CC(=O)Nc1nc2c(Oc3cc(N4CCN(CC(F)(F)F)CC4)ncn3)cccc2s1
IC50 [1]: 0.38 µM | IC50 [2]: 0.12 µM | solubility [3]: ≥ 200 µg/mL

Compound: CC(=O)Nc1nc2c(Oc3cc(N4CCOCC4)ncn3)cccc2s1
IC50 [1]: > 4 µM | IC50 [2]: > 4 µM | solubility [3]: 32 µg/mL (≈ 86.2 µM)

Compound: CC(=O)Nc1nc2c(Oc3cc(N4CCN(C(C)C)CC4)ncn3)cccc2s1
solubility [3]: ≥ 200 µg/mL

Compound: CC(=O)Nc1nc2c(Oc3cc(-c4ccc(C(F)(F)F)cc4)ncn3)cccc2s1 [AMG-517]
solubility [3]: < 1 µg/mL | Vd [12]: 1.6 L/kg | AUC(0-inf) [28]: 12500 ng·h/mL | bioavailability [15]: 32% | solubility [16]: < 1 µg/mL

Compound: CC(=O)Nc1nc2c(Oc3cc(N4CCN(C(C)c5ccc(C(F)(F)F)cc5)CC4)ncn3)cccc2s1 (centres undefined)
IC50 [1]: 0.005 µM | IC50 [2]: 0.0018 µM | solubility [3]: ≥ 200 µg/mL | clearance [4]: 23.3 mL/min/kg | AUC(0-inf) [11]: 720 ng·h/mL | Vd [12]: 4.5 L/kg | half-life [13]: 2.7 h | AUC(0-inf) [14]: 120 ng·h/mL | bioavailability [15]: 3% | solubility [16]: 5 µg/mL (≈ 9.22 µM) | solubility [17]: 121 µg/mL (≈ 223 µM)

Further lines, with some results ahead:

solubility [3]: ≥ 200 µg/mL
Compound: CCC(c1ccccc1)N1CCN(c2cc(Oc3cccc4sc(NC(C)=O)nc34)ncn2)CC1 (centres undefined)

solubility [3]: ≥ 200 µg/mL | clearance [4]: 53.3 mL/min/kg
Compound: CC(=O)Nc1nc2c(Oc3cc(N4CCN(C(C)c5cccc(F)c5)CC4)ncn3)cccc2s1 (centres undefined)

Cp (Rattus norvegicus [7]): 70 ng/mL | clearance [8]: 13.8 mL/min/kg | Vd [9]: 2.6 L/kg | half-life [10]: 3.8 h | solubility [3]: ≥ 200 µg/mL | clearance [4]: 13.3 mL/min/kg | AUC(0-inf) [11]: 1200 ng·h/mL | Vd [12]: 2.8 L/kg | half-life [13]: 2.7 h | AUC(0-inf) [14]: 3100 ng·h/mL | bioavailability [15]: 51% | solubility [16]: 7 µg/mL (≈ 14.2 µM) | solubility [17]: 64 µg/mL (≈ 130 µM) | clearance [18]: 40 mL/min/kg | Vd [19]: 4 L/kg | half-life [20]: 2.7 h | bioavailability [21]: 83% | clearance [22]: 6.67 mL/min/kg | Vd [23]: 0.9 L/kg | half-life [24]: 3.2 h | bioavailability [25]: 12% | Cp (Rattus norvegicus [27]): 128 ng/mL
Compound: CC(=O)Nc1nc2c(Oc3cc(N4CCN([C@H](C)c5ccc(F)cc5)CC4)ncn3)cccc2s1
Activity (Rattus norvegicus [5]): Active | minimal effective dose (Rattus norvegicus [6]): 1 mg/kg | ED50 (Rattus norvegicus [26]): 1.9 mg/kg

solubility [3]: ≥ 200 µg/mL | clearance [4]: 65 mL/min/kg
Compound: CC(=O)Nc1nc2c(Oc3cc(N4CCN(C(C)c5ccccc5)CC4)ncn3)cccc2s1 (centres undefined)

solubility [3]: ≥ 200 µg/mL
Compound: CC(=O)Nc1nc2c(Oc3cc(N4CCN(CCc5ccccc5)CC4)ncn3)cccc2s1

solubility [3]: ≥ 200 µg/mL | clearance [4]: 30 mL/min/kg | AUC(0-inf) [11]: 550 ng·h/mL | Vd [12]: 5.7 L/kg | half-life [13]: 2.5 h | AUC(0-inf) [14]: 2550 ng·h/mL | bioavailability [15]: 93% | solubility [16]: 31 µg/mL (≈ 62.9 µM) | solubility [17]: 121 µg/mL (≈ 246 µM)
Compound: CC(=O)Nc1nc2c(Oc3cc(N4CCN([C@@H](C)c5ccc(F)cc5)CC4)ncn3)cccc2s1

solubility [3]: 46 µg/mL (≈ 85.7 µM)
Compound: CC(=O)Nc1nc2c(Oc3cc(N4CCN(C(c5ccccc5)c5ccccc5)CC4)ncn3)cccc2s1

solubility [3]: ≥ 200 µg/mL | clearance [4]: 50 mL/min/kg
Compound: CC(=O)Nc1nc2c(Oc3cc(N4CCN(C(C)c5ccccc5F)CC4)ncn3)cccc2s1 (centres undefined)

solubility [3]: ≥ 200 µg/mL
Compound: CC(=O)Nc1nc2c(Oc3cc(N4CCN(Cc5ccccc5)CC4)ncn3)cccc2s1

solubility [3]: ≥ 200 µg/mL | clearance [4]: 18.3 mL/min/kg | AUC(0-inf) [11]: 1000 ng·h/mL | Vd [12]: 2.9 L/kg | half-life [13]: 2.4 h | AUC(0-inf) [14]: 1800 ng·h/mL | bioavailability [15]: 35% | solubility [16]: 5 µg/mL (≈ 10.2 µM) | solubility [17]: 34 µg/mL (≈ 69 µM)
Compound: CC(=O)Nc1nc2c(Oc3cc(N4CCN(C(C)c5ccc(F)cc5)CC4)ncn3)cccc2s1 (centres undefined)

solubility [3]: 1.5 µg/mL (≈ 3.36 µM) | clearance [4]: 16.7 mL/min/kg
Compound: CC(=O)Nc1nc2c(Oc3cc(N4CCN(c5ccccc5)CC4)ncn3)cccc2s1
